We go through 28 compounds from ChEMBL document CHEMBL3352568, “Synthesis and evaluation of in vitro antimycobacterial activity of novel 1H-benzo[d]imidazole derivatives and analogues” (Eur J Med Chem, 2015).

In experiment [1] the test system is Mycobacterium tuberculosis. Briefly: Antimicrobial activity against Mycobacterium tuberculosis H37Rv by two-fold serial dilution method. The experiment is classed as functional. The method, boiled down: (§1)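 Classical test-tube successive two-fold dilution in Youmans' modification of Proskauer and Beck liquid medium with 10% bovine serum. Inocula from 14-day-old cultures. Compounds dissolved in ethylene glycol (stock 10 mg/mL), diluted in medium to 0.75–100 µg/mL. Incubated at 37 °C. MIC is the lowest concentration inhibiting growth relative to a compound-free control.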

Experiment [2] has as its system Mycobacterium tuberculosis. The experiment in a line: Antimicrobial activity against Mycobacterium tuberculosis Spec. 192 by two-fold serial dilution method. Type of experiment: functional. The method, boiled down:
as §1

Experiment [3] deals with Mycobacterium tuberculosis. Briefly: Antimicrobial activity against Mycobacterium tuberculosis Spec. 210 by two-fold serial dilution method. Type of experiment: functional. Summed up:
as §1

For experiment [4], the system named is A549. The experiment in a line: Cytotoxicity against human A549 cells assessed as growth inhibition after 120 hrs by MTT assay. Type of experiment: functional, cell-based. As to conditions: A549, 120 h. Summed up: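 A549 cells were seeded at 4x10^3/well in RPMI1640 with 10% FBS and penicillin/streptomycin and attached overnight. Compounds were added from DMSO stocks at 200-fold concentration, with DMSO-only controls, and cells were exposed continuously for 120 h at 37 °C in 5% CO2. MTT (4 mg/mL in PBS) was added for 4 h, formazan dissolved in DMSO, and A540 read versus untreated cells. IC50 was taken as 50% growth inhibition; at least two independent experiments in duplicate.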

In experiment [5] the test system is LLC-PK1. The experiment in a line: Cytotoxicity against pig LLC-PK1 cells assessed as growth inhibition after 120 hrs by MTT assay. Type of experiment: cell-based. As to conditions: Sus scrofa, LLC-PK1, 120 h. Summed up:
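LLC-PK1 cells were seeded at 1.25x10^4/well in Medium 199 with 3% FBS and penicillin/streptomycin and attached overnight. Compounds were added from DMSO stocks at 200-fold concentration, with DMSO-only controls, and cells were exposed continuously for 120 h at 37 °C in 5% CO2. MTT (4 mg/mL in PBS) was added for 4 h, formazan dissolved in DMSO, and A540 read versus untreated cells. IC50 was taken as 50% growth inhibition; at least two independent experiments in duplicate.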
For orientation: Tetrazolium dyes change colour on reduction, which living cells bring about.

pIC50: −log10 of the molar value. Values after ≈ are worked out from the molar mass of the structure shown.

As a reminder, the MIC is the least concentration at which growth counts as inhibited. Low readings indicate a more susceptible organism, high ones a less susceptible organism. As to `Cc1ccc2[nH]c(CCC3CCCCC3)nc2c1`, the MIC in experiment [1], in experiment [2] and in experiment [3] was 1.5 µg/mL (≈ 6.19 µM) each time.

For the compound `Fc1ccc2[nH]c(CCC3CCCCC3)nc2c1`, the MIC in experiment [1], in experiment [2] and in experiment [3] was 3.1 µg/mL (≈ 12.6 µM) in each case.

What is called pIC50 is the IC50 on a negative log10 scale, so that one unit is a factor of ten. On to `Clc1ccc2[nH]c(CCC3CCCCC3)nc2c1`, for which the MIC in experiment [1], in experiment [2] and in experiment [3] was 0.75 µg/mL (≈ 2.85 µM) throughout. Moreover, the negative-log IC50 (pIC50) in experiment [4] is 4.96; in experiment [5], 4.77.

As for `Brc1ccc2[nH]c(CCC3CCCCC3)nc2c1`, the minimal inhibitory concentration (MIC) in experiment [1], in experiment [2] and in experiment [3] was 0.75 µg/mL (≈ 2.44 µM) in each case. The pIC50 is 4.87 in experiment [4] and 4.49 in experiment [5].

For `O=[N+]([O-])c1ccc2[nH]c(CCC3CCCCC3)nc2c1`, the MIC in experiment [1], in experiment [2] and in experiment [3] was 3.1 µg/mL (≈ 11.3 µM) in each case.

Turning to `Cc1cc2nc(CCC3CCCCC3)[nH]c2cc1C`, the minimal inhibitory concentration (MIC) in experiment [1], in experiment [2] and in experiment [3] was 0.75 µg/mL (≈ 2.93 µM) throughout. Further, the negative-log IC50 (pIC50) is 4.95 in experiment [4] and 4.36 in experiment [5].

On to `Clc1cc2nc(CCC3CCCCC3)[nH]c2cc1Cl`, for which the MIC in experiment [1], in experiment [2] and in experiment [3] was 0.75 µg/mL (≈ 2.52 µM) in each case. Besides, the results for the pIC50 in experiment [4] and in experiment [5] were 4.96 and 5.02, respectively.

`Fc1ccc2[nH]c(CCCC3CCCCC3)nc2c1`: the MIC in experiment [1], in experiment [2] and in experiment [3] was 6.2 µg/mL (≈ 23.8 µM) in each case.

With `Cc1cc2nc(CCCC3CCCCC3)[nH]c2cc1C`, the minimal inhibitory concentration (MIC) stood at 25 µg/mL (≈ 92.4 µM) in experiment [1], 6.2 µg/mL (≈ 22.9 µM) in experiment [2] and 6.2 µg/mL (≈ 22.9 µM) in experiment [3].

`Clc1cc2nc(CCCC3CCCCC3)[nH]c2cc1Cl`: the minimal inhibitory concentration (MIC) in experiment [1] is 12.5 µg/mL (≈ 40.2 µM); in experiment [2], 6.2 µg/mL (≈ 19.9 µM); in experiment [3], 6.2 µg/mL (≈ 19.9 µM).

As to `Cc1ccc2[nH]c(CCCc3ccccc3)nc2c1`, the MIC in experiment [1] amounted to 25 µg/mL (≈ 99.9 µM); in experiment [2] it was 6.2 µg/mL (≈ 24.8 µM); in experiment [3], 100 µg/mL (≈ 399 µM).

For the compound `Fc1ccc2[nH]c(CCCc3ccccc3)nc2c1`, the minimal inhibitory concentration (MIC) in experiment [1] came out at 12.5 µg/mL (≈ 49.2 µM); in experiment [2], 50 µg/mL (≈ 197 µM); in experiment [3], 50 µg/mL (≈ 197 µM).

Take `Cc1cc2nc(CCCc3ccccc3)[nH]c2cc1C`: the MIC in experiment [1], in experiment [2] and in experiment [3] was 6.2 µg/mL (≈ 23.5 µM) in each case.

As to `Clc1cc2nc(CCCc3ccccc3)[nH]c2cc1Cl`, the minimal inhibitory concentration (MIC) in experiment [1], in experiment [2] and in experiment [3] was 6.2 µg/mL (≈ 20.3 µM) in each case.

On to `CS(=O)(=O)n1c(CCCc2ccccc2)nc2cc(F)ccc21`, for which the MIC in experiment [1], in experiment [2] and in experiment [3] was 50 µg/mL (≈ 150 µM) in each case.

Take `O=S(=O)(c1ccccc1)n1c(CCCc2ccccc2)nc2cc(F)ccc21`: the MIC in experiment [1] is 100 µg/mL (≈ 254 µM); in experiment [2], 100 µg/mL (≈ 254 µM); in experiment [3], 50 µg/mL (≈ 127 µM).

With `c1ccc(-c2ccnc(-c3nc4ccccc4[nH]3)c2)cc1`, the MIC in experiment [1] stood at 12.5 µg/mL (≈ 46.1 µM); in experiment [2] it was 6.2 µg/mL (≈ 22.9 µM); in experiment [3] it was 6.2 µg/mL (≈ 22.9 µM).

With `Cc1ccc2[nH]c(-c3cc(-c4ccccc4)ccn3)nc2c1`, the MIC in experiment [1] came out at 3.1 µg/mL (≈ 10.9 µM); in experiment [2], 6.2 µg/mL (≈ 21.7 µM); in experiment [3] it was 3.1 µg/mL (≈ 10.9 µM).

Take `Fc1ccc2[nH]c(-c3cc(-c4ccccc4)ccn3)nc2c1`: the MIC worked out at 6.2 µg/mL (≈ 21.4 µM) in experiment [1], 12.5 µg/mL (≈ 43.2 µM) in experiment [2] and 6.2 µg/mL (≈ 21.4 µM) in experiment [3].

For the compound `Clc1ccc2[nH]c(-c3cc(-c4ccccc4)ccn3)nc2c1`, the MIC in experiment [1] stood at 12.5 µg/mL (≈ 40.9 µM); in experiment [2] it was 12.5 µg/mL (≈ 40.9 µM); in experiment [3], 6.2 µg/mL (≈ 20.3 µM).

`Brc1ccc2[nH]c(-c3cc(-c4ccccc4)ccn3)nc2c1`: the MIC in experiment [1] was 12.5 µg/mL (≈ 35.7 µM); in experiment [2] it was 12.5 µg/mL (≈ 35.7 µM); in experiment [3], 6.5 µg/mL (≈ 18.6 µM).

Turning to `Cc1cc2nc(-c3cc(-c4ccccc4)ccn3)[nH]c2cc1C`, the figures for the MIC in experiment [1], in experiment [2] and in experiment [3] were 25 µg/mL (≈ 83.5 µM), 12.5 µg/mL (≈ 41.8 µM) and 12.5 µg/mL (≈ 41.8 µM), respectively.

For the compound `c1ccc(-c2ccnc(-c3nc4cccnc4[nH]3)c2)cc1`, the MIC in experiment [1], in experiment [2] and in experiment [3] was 12.5 µg/mL (≈ 45.9 µM) in each case.

For the compound `Brc1cnc2[nH]c(-c3cc(-c4ccccc4)ccn3)nc2c1`, the minimal inhibitory concentration (MIC) in experiment [1], in experiment [2] and in experiment [3] was 25 µg/mL (≈ 71.2 µM) in each case.

On to `c1ccc(-c2ccnc(-c3nc4ccncc4[nH]3)c2)cc1`, for which the values for the minimal inhibitory concentration (MIC) in experiment [1], in experiment [2] and in experiment [3] were 12.5 µg/mL (≈ 45.9 µM), 12.5 µg/mL (≈ 45.9 µM) and 3.1 µg/mL (≈ 11.4 µM), respectively.

Take `NNC(=O)c1ccncc1` [ISONIAZID]: the MIC in experiment [1] was determined as 12.5 µg/mL (≈ 91.1 µM); in experiment [2], 12.5 µg/mL (≈ 91.1 µM); in experiment [3], 25 µg/mL (≈ 182 µM).

Consider `NC(=O)c1cnccn1` [PYRAZINAMIDE], for which the minimum inhibitory concentration (MIC) in experiment [1] is 25 µg/mL (≈ 203 µM); in experiment [2], 25 µg/mL (≈ 203 µM); in experiment [3] it was > 400 µg/mL.

As for `CO[C@H]1/C=C/O[C@@]2(C)Oc3c(C)c(O)c4c(O)c(c(/C=N/N5CCN(C)CC5)c(O)c4c3C2=O)NC(=O)/C(C)=C\C=C\[C@H](C)[C@H](O)[C@@H](C)[C@@H](O)[C@@H](C)[C@H](OC(C)=O)[C@@H]1C` [RIFAMPIN], the values for the MIC in experiment [1], in experiment [2] and in experiment [3] were 1.2 µg/mL (≈ 1.46 µM), 1.2 µg/mL (≈ 1.46 µM) and 2.5 µg/mL (≈ 3.04 µM), respectively.
